This note sets out measurements from ChEMBL document CHEMBL4811266 (Bioorg Med Chem Lett, 2021).

pIC50: −log10 of the molar value. Numbered stars: 1 amine (or outer) side, 2 acyl side, 3 side chain; on linkers, the order of the positions; unused ones are H or OH. Square brackets hold non-standard residues; d marks the D form. Peptide text beside a SMILES is read from it. X1 = O=C([C@@H]1Cc2cc(O)ccc2CN1[*:1])[*:2]; Tic(7-OH) = O=C(O)[C@@H]1Cc2ccc(O)cc2CN1 Bounds are passed on as bounds.

The target in data set [1] is T1, Type-1 angiotensin II receptor (Homo sapiens, UniProt P30556).
T1 sequence (P30556 whole entry): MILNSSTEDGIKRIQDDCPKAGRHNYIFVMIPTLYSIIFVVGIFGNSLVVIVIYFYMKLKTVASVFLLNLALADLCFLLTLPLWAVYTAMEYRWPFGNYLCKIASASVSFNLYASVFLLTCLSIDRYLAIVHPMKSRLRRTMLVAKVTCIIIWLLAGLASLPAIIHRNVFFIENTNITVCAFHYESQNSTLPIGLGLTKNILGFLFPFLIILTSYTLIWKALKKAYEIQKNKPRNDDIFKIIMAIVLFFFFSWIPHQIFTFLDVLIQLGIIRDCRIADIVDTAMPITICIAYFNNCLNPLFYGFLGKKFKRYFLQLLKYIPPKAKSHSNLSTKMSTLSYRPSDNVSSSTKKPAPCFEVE
Put plainly: Displacement of [125-I]-[Sar1, Ile8] from recombinant human AT1R transfected in human HEK293 cells incubated for 2 hrs by liquid scintillation counter analysis. The data set is classed as cell-based.

The target of data set [2] is T2, Type-2 angiotensin II receptor (Homo sapiens, UniProt P50052).
T2 sequence (P50052 whole entry): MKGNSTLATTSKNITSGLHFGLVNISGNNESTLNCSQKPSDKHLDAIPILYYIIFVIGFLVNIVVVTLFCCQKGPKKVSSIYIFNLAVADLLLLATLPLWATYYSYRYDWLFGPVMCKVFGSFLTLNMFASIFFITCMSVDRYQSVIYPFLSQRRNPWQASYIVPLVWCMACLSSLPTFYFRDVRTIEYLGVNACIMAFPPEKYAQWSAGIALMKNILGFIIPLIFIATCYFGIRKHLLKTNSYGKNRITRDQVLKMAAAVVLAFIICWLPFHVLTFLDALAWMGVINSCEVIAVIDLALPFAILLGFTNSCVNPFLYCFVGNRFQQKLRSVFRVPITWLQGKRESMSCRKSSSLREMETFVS
Put plainly: Displacement of [125-I]-[Sar1, Ile8] from recombinant human AT2R transfected in human HEK293 cells incubated for 2 hrs by liquid scintillation counter analysis. Format: cell-based.

For a further data set, the species on record is Homo sapiens. Put plainly: Selectivity index, ratio of IC50 for displacement of [125-I]-[Sar1, Ile8] from recombinant human AT1R transfected in human HEK293 cells to IC50 for displacement of [125-I]-[Sar1, Ile8] from recombinant human AT2R transfected in human HEK293 cells.
The nature of data set [3]: Stability of compound in human plasma assessed as parent compound remaining incubated for 24 hrs by LC-MS/MS analysis. Format: ADME, cell-free. The note with it: read-out: Stabilty. In outline: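 Peptides were incubated in human plasma and sampled at different time intervals up to 24 h. Remaining concentration was monitored by LC-MS using selected abundant transitions and expressed relative to the initial concentration.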

For `CC[C@H](C)[C@H](NC(=O)[C@H](Cc1ccc(O)cc1)NC(=O)[C@@H](NC(=O)[C@H](CCCNC(=N)N)NC(=O)[C@@H](N)CC(=O)O)C(C)C)C(=O)N[C@H]1Cc2c([nH]c3ccccc23)CN(CC(=O)N[C@@H](Cc2ccccc2)C(=O)O)C1=O`, the pIC50 in data set [1] is less than 5.00; in data set [2], 7.34. The Ratio IC50 in the data set filed under Homo sapiens was greater than 219. The remaining at 24 h in data set [3] is greater than 50%.

In the case of `CC[C@H](C)[C@H](NC(=O)[C@H](Cc1ccc(O)cc1)NC(=O)[C@@H](NC(=O)[C@@H](N)CCCNC(=N)N)C(C)C)C(=O)N[C@H]1Cc2c([nH]c3ccccc23)CN(CC(=O)N[C@@H](Cc2ccccc2)C(=O)O)C1=O`, the pIC50 in data set [1] is less than 5.00; in data set [2], 6.97. Further, in the data set listed under Homo sapiens, the Ratio IC50 is greater than 94. The remaining at 24 h in data set [3] amounted to 70%.

With `CC[C@H](C)[C@H](NC(=O)[C@H](Cc1ccc(O)cc1)NC(=O)[C@@H](NC(=O)[C@H](CCCNC(=N)N)NC(=O)[C@@H](N)CC(=O)O)C(C)C)C(=O)N1Cc2cc(O)ccc2C[C@H]1C(=O)N1CCC[C@H]1C(=O)N[C@@H](Cc1ccccc1)C(=O)O` (H-DRVYI[Tic(7-OH)]PF-OH), the negative logarithm of the IC50 (pIC50) was less than 5.00 in data set [1] and 7.05 in data set [2]. For the same compound, the Ratio IC50 in the data set filed under Homo sapiens is greater than 112. For the same compound, the remaining at 24 h in data set [3] was greater than 90%.

On to `CC[C@H](C)[C@H](NC(=O)[C@H](Cc1ccc(O)cc1)NC(=O)[C@@H](NC(=O)[C@H](CCCNC(=N)N)NC(=O)[C@@H](N)CC(=O)O)C(C)C)C(=O)N1Cc2ccc(O)cc2C[C@H]1C(=O)N1CCC[C@H]1C(=O)N[C@@H](Cc1ccccc1)C(=O)O` (H-DRVYI[X1]PF-OH), for which the pIC50 in data set [1] is 6.76; in data set [2], 7.23. In addition, the Ratio IC50 in the data set filed under Homo sapiens is 2.9. Moreover, the remaining at 24 h in data set [3] is greater than 50%.

Take `CC[C@H](C)[C@H](NC(=O)[C@H](Cc1ccc(O)cc1)NC(=O)[C@@H](NC(=O)[C@@H](N)CCCNC(=N)N)C(C)C)C(=O)N1Cc2cc(O)ccc2C[C@H]1C(=O)N1CCC[C@H]1C(=O)N[C@@H](Cc1ccccc1)C(=O)O` (H-RVYI[Tic(7-OH)]PF-OH): the pIC50 was 6.87 in data set [1] and 6.93 in data set [2]. Moreover, the Ratio IC50 in the data set filed under Homo sapiens was 1.1. Further, the remaining at 24 h in data set [3] is greater than 70%.

Turning to `CC[C@H](C)[C@H](NC(=O)[C@H](Cc1ccc(O)cc1)NC(=O)[C@@H](NC(=O)[C@@H](N)CCCNC(=N)N)C(C)C)C(=O)N1Cc2ccc(O)cc2C[C@H]1C(=O)N1CCC[C@H]1C(=O)N[C@@H](Cc1ccccc1)C(=O)O` (H-RVYI[X1]PF-OH), the pIC50 in data set [1] is 5.70; in data set [2] it was 6.50. In the data set filed under Homo sapiens, the Ratio IC50 was 6.4. Moreover, in data set [3], the remaining at 24 h is greater than 50%.

Take H-DRVYIYPF-OH: the pIC50 in data set [1] is 4.14. In addition, the Ratio IC50 in the data set filed under Homo sapiens was 18000. Further, the remaining at 24 h in data set [3] was greater than 50%.
